We go through 18 molecules from ChEMBL document CHEMBL1142519, “Synthesis and antiprotozoal activity of cationic 2-phenylbenzofurans” (J Med Chem, 2008).

Activity calls are given as the source filed them. The rule behind the calls is not given here. A value given as a limit tells only on which side of the number the result lay.

Data set [1] relates to Trypanosoma brucei rhodesiense. The data set is described as follows: Antitrypanosomal activity against Trypanosoma brucei rhodesiense STIB 900 infected acute mouse model assessed as survival time at 1 mg/kg, ip administered daily for 4 days. Conditions: route intraperitoneal. The data set is classed as functional. A digest of the protocol: (§1)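 STIB900 acute mouse model of T. b. rhodesiense infection, with intraperitoneal dosing. Read-out is the average days of survival of treated mice. Cures are counted as mice that survive and stay parasite-free for 60 days.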

Data set [2] has as its system Trypanosoma brucei rhodesiense. The data set is described as follows: Antitrypanosomal activity against Trypanosoma brucei rhodesiense STIB 900 infected acute mouse model assessed as survival time at 5 mg/kg, ip administered daily for 4 days. The class given is functional. Conditions: route intraperitoneal. In a few lines:
as §1

In data set [3] the test system is Trypanosoma brucei rhodesiense. The data set is described as follows: Antitrypanosomal activity against Trypanosoma brucei rhodesiense STIB 900 infected acute mouse model assessed as survival time at 10 mg/kg, ip. The class given is functional. Conditions: route intraperitoneal. In a few lines:
as §1

A further data set concerns L6. The data set is described as follows: Cytotoxicity against rat L6 cells. The data set is classed as cell-based. A digest of the protocol: (§2)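 IC50 values in µM, each the average of duplicate determinations. Parasites were T. b. rhodesiense STIB900 and axenic amastigotes of L. donovani MHOM/SD/62/1S-CL2D. Cytotoxicity was run on rat L6 myoblast cells.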
Data set [4] concerns Trypanosoma brucei rhodesiense. The data set is described as follows: Antitrypanosomal activity against Trypanosoma brucei rhodesiense STIB 900 bloodstream trypomastigotes. The class given is functional, organism-based. A digest of the protocol:
as §2

Data set [5] in a line: Selectivity index, ratio of IC50 for rat L6 cells to IC50 for Trypanosoma brucei rhodesiense STIB 900. The data set is classed as toxicity, cell-based. Conditions: read-out: Ratio IC50. In a few lines:
(§3)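 Ratio of the L6 rat myoblast cytotoxicity IC50 to the IC50 against the parasite named in the line. Each IC50 is the average of duplicate determinations.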

Another data set relates to Plasmodium falciparum. The data set is described as follows: Antiplasmodial activity against chloroquine-resistant Plasmodium falciparum K1. The class given is functional, organism-based. A digest of the protocol: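 In vitro IC50 against chloroquine-resistant P. falciparum K1, reported as the average of duplicate determinations.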
The nature of data set [6]: Selectivity index, ratio of IC50 for rat L6 cells to IC50 for chloroquine-resistant Plasmodium falciparum K1. The data set is classed as toxicity, cell-based. Conditions: read-out: Ratio IC50. In a few lines:
as §3

The subject of another data set is Leishmania donovani. The data set is described as follows: Antileishmanial activity against Leishmania donovani MHOM/SD/62/1S-CL2D axenic amastigotes. The data set is classed as functional, organism-based. In a few lines:
as §2

A short description of data set [7]: Selectivity index, ratio of IC50 for rat L6 cells to IC50 for Leishmania donovani MHOM/SD/62/1S-CL2D. The data set is classed as toxicity, cell-based. The settings on record: read-out: Ratio IC50. A digest of the protocol: as §3
The test system of data set [8] is Trypanosoma brucei rhodesiense. The data set is described as follows: Antitrypanosomal activity against Trypanosoma brucei rhodesiense STIB 900 infected acute mouse model assessed as cured mouse at 5 mg/kg, ip daily for 4 days. The data set is classed as functional, organism-based. The arrangement: dose 5 mg/kg. A digest of the protocol: (§4)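 STIB900 acute mouse model of trypanosomiasis with intraperitoneal dosing. The regimens were daily for 4 days at 20, 5 or 1 mg/kg, or a single 10 mg/kg dose. A cure is a mouse that survives and is parasite-free for 60 days. Average days of survival are also recorded.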

Data set [9] has as its system Trypanosoma brucei rhodesiense. The data set is described as follows: Antitrypanosomal activity against Trypanosoma brucei rhodesiense STIB 900 infected acute mouse model assessed as cured mouse at 1 mg/kg, ip daily for 4 days. The class given is functional, organism-based. The arrangement: dose 1 mg/kg. A digest of the protocol: as §4

As a reminder, the IC50 is the concentration that gives 50% inhibition. Low values mean greater potency, high ones weaker potency.

On to `CC(C)NC(=N)c1ccc(-c2cc3cc(C(=N)NC(C)C)cc(O)c3o2)c(O)c1`, for which the Survival was 26.3 days in [1], greater than 60 days in [2] and greater than 50.7 days in data set [3]. Further, the IC50 with L6 was greater than 179000 nM; in [4] it was 23 nM; with Plasmodium falciparum, 310 nM; in the data set on Leishmania donovani it was 46000 nM. Also, the results for the selectivity ratio in data set [5], in data set [6] and in data set [7] were greater than 7780, greater than 577 and greater than 4, respectively. Besides, the result in [8] was Active. Moreover, the result in data set [9] was inactive.
On to `CC(C)NC(=N)c1ccc(-c2cc3cc(C(=N)NC(C)C)cc(O)c3o2)cc1`, for which the Survival is greater than 19.8 days in [1], greater than 60 days in data set [2] and greater than 36.3 days in data set [3]. For the same molecule, the IC50 in the data set with L6 was greater than 185000 nM; in data set [4] it was 28 nM; in the data set on Plasmodium falciparum, 56 nM; with Leishmania donovani, 20000 nM. Also, the figures for the selectivity ratio in data set [5], in data set [6] and in data set [7] were greater than 6610, greater than 3300 and greater than 9, respectively. In addition, the outcome in [8] was Active. Besides, in data set [9], the outcome was inactive.
`N=C(N)c1ccc(O)c(-c2cc3cc(C(=N)N)ccc3o2)c1`: the Survival in data set [1] was 26 days; in [2] it was greater than 60 days; in data set [3], greater than 51.5 days. For the same molecule, the IC50 was greater than 217000 nM with L6, 5 nM in data set [4], 793 nM in the data set with Plasmodium falciparum and 20000 nM with Leishmania donovani. Besides, the selectivity ratio in data set [5] is greater than 43400; in data set [6], greater than 274; in data set [7], greater than 11. Besides, the outcome in [8] was Active. For the same molecule, the outcome in [9] was inactive.
In the case of `COc1cc(C(=N)NC(C)C)ccc1-c1cc2cc(C(=N)NC(C)C)ccc2o1`, in data set [2], the Survival is greater than 39 days. Besides, the IC50 in the data set with L6 was determined as 98100 nM; in data set [4], 74 nM; in the data set with Plasmodium falciparum it was 20 nM; in the data set on Leishmania donovani it was 1500 nM. The selectivity ratio amounted to 1330 in data set [5], 4900 in [6] and 67 in data set [7]. Besides, the outcome in [8] was inactive.
Turning to `c1ccc2[nH]c(-c3ccc(-c4cc5cc(-c6nc7ccccc7[nH]6)ccc5o4)cc3)nc2c1`, in data set [2], the Survival was found to be 5.5 days. Also, the IC50 is 6700 nM in the data set on L6, 249 nM in data set [4], 31 nM with Plasmodium falciparum and greater than 100000 nM in the data set on Leishmania donovani. Further, the selectivity ratio in data set [5] worked out at 27; in [6] it was 216; in data set [7], 0.1. Besides, the outcome in data set [8] was inactive.
For the molecule `COc1ccc(C2=NCCN2)cc1-c1cc2ccc(C3=NCCN3)cc2o1`, the Survival in [2] worked out at 25 days. For the same molecule, the IC50 was 11100 nM in the data set on L6, 17 nM in data set [4], 74 nM with Plasmodium falciparum and 34000 nM in the data set with Leishmania donovani. Moreover, the selectivity ratio in data set [5] stood at 653; in data set [6], 150; in data set [7] it was 0.3. The result in [8] was inactive.
For the molecule `N=C(N)c1ccc(-c2cc3cc(C(=N)N)cc(O)c3o2)c(O)c1`, the values for the Survival in data set [1], in data set [2] and in data set [3] were greater than 33.5 days, greater than 56.8 days and greater than 49.5 days, respectively. Moreover, the IC50 in the data set with L6 was 2100 nM; in [4], 18 nM; in the data set on Plasmodium falciparum, 61 nM; in the data set on Leishmania donovani it was 14000 nM. Also, the selectivity ratio in data set [5] is 117; in data set [6], 34; in [7] it was 0.2.
On to `Oc1cc(C2=NCCN2)ccc1-c1cc2cc(C3=NCCN3)cc(O)c2o1`, for which the Survival in data set [2] is greater than 21 days. Besides, the IC50 with L6 was greater than 193000 nM; in data set [4], 10 nM; with Plasmodium falciparum it was 30 nM; in the data set on Leishmania donovani, 16000 nM. Besides, the selectivity ratio was greater than 19300 in data set [5], greater than 6430 in data set [6] and greater than 12 in data set [7]. Also, the outcome in [8] was inactive.
As to `Oc1cc(C2=NCCN2)ccc1-c1cc2ccc(C3=NCCN3)cc2o1`, in data set [2], the Survival was 23 days. Moreover, the IC50 with L6 is greater than 193000 nM; in [4], 11 nM; in the data set on Plasmodium falciparum, 98 nM; in the data set with Leishmania donovani it was 13000 nM. Moreover, the selectivity ratio in data set [5] was greater than 17500; in data set [6], greater than 1970; in [7], greater than 15. For the same molecule, the outcome in data set [8] was inactive.
Turning to `Oc1cc(C2=NCCN2)cc2cc(-c3ccc(C4=NCCN4)cc3)oc12`, the Survival in [1] is greater than 39 days; in data set [2] it was greater than 49.8 days; in data set [3], greater than 51.3 days. Further, the IC50 with L6 is greater than 203000 nM; in [4], 4 nM; in the data set with Plasmodium falciparum, 22 nM; in the data set with Leishmania donovani, 7400 nM. Moreover, the selectivity ratio in [5] was greater than 50800; in data set [6], greater than 9230; in [7], greater than 27.
As for `CC(C)NC(=N)c1ccc(-c2cc3ccc(C(=N)NC(C)C)cc3o2)c(O)c1`, the Survival in [1] is greater than 46.5 days; in data set [2], greater than 55.5 days; in data set [3], greater than 51.8 days. The IC50 was greater than 183000 nM in the data set on L6, 9 nM in data set [4], 597 nM with Plasmodium falciparum and 39000 nM in the data set with Leishmania donovani. Moreover, the selectivity ratio was greater than 20300 in data set [5], greater than 307 in [6] and greater than 5 in [7].
With `N=C(N)c1ccc(-c2cc3cc(C(=N)N)ccc3o2)c(O)c1`, the Survival in data set [1] was 34.8 days; in data set [2] it was greater than 54.5 days; in data set [3] it was greater than 55.3 days. Moreover, the IC50 in the data set with L6 stood at 33300 nM; in data set [4] it was 2 nM; in the data set with Plasmodium falciparum, 4 nM; in the data set on Leishmania donovani it was 1800 nM. Also, the selectivity ratio in data set [5] was 16600; in [6] it was 8320; in [7], 19. Moreover, in data set [9], the result was inactive.
Regarding `N=C(N)c1ccc(-c2cc3cc(C(=N)N)cc(O)c3o2)cc1`, the Survival in data set [1] is greater than 30.8 days; in [2] it was greater than 60 days; in data set [3], greater than 43 days. Besides, the IC50 in the data set with L6 came to 184000 nM; in [4], 3 nM; in the data set with Plasmodium falciparum, 47 nM; with Leishmania donovani, 5300 nM. Besides, the values for the selectivity ratio in data set [5], in data set [6] and in data set [7] were 61300, 3920 and 35, respectively. Besides, the outcome in [8] was Active.
Take `c1ccc2[nH]c(-c3ccc4oc(-c5ccc(C6=NCCN6)cc5)cc4c3)nc2c1`: the Survival in data set [2] came to 11 days. Also, the IC50 with L6 stood at 6100 nM; in [4] it was 122 nM; with Plasmodium falciparum, 40 nM; in the data set on Leishmania donovani, 5700 nM. Moreover, the selectivity ratio in [5] came out at 50; in data set [6], 153; in data set [7], 1. Further, in data set [8], the outcome was inactive.
`COc1cc(C2=NCCN2)ccc1-c1cc2ccc(C3=NCCN3)cc2o1`: in data set [2], the Survival was 7 days. The 50% inhibitory concentration (IC50) is 4400 nM in the data set with L6, 49 nM in [4], 77 nM in the data set on Plasmodium falciparum and greater than 100000 nM in the data set on Leishmania donovani. Besides, the selectivity ratio in [5] is 90; in data set [6], 57; in [7] it was less than 0.04. Also, in [8], the outcome was inactive.
On to `Oc1ccc(C2=NCCN2)cc1-c1cc2ccc(C3=NCCN3)cc2o1`, for which the Survival in data set [2] was 14 days. Further, the IC50 was greater than 189000 nM with L6, 83 nM in data set [4], 103 nM with Plasmodium falciparum and 35000 nM with Leishmania donovani. Moreover, the figures for the selectivity ratio in data set [5], in data set [6] and in data set [7] were greater than 2280, greater than 1840 and greater than 6, respectively. Also, the outcome in [8] was inactive.
Take `COc1ccc(C2=NCCN2)cc1-c1cc2cc(C3=NCCN3)ccc2o1`: the Survival in data set [2] worked out at 8.5 days. In addition, the IC50 is 30800 nM in the data set on L6, 27 nM in [4], 65 nM with Plasmodium falciparum and greater than 50000 nM with Leishmania donovani. In addition, the selectivity ratio in data set [5] is 1140; in [6], 474; in data set [7], less than 0.6. The result in [8] was inactive.
In the case of `N=C(N)c1cccc(-c2cc3ccc(C(=N)N)cc3o2)c1`, the Survival in [2] was found to be 33 days. For the same molecule, the IC50 in the data set with L6 was 131000 nM; in [4] it was 21 nM; in the data set with Plasmodium falciparum, 4 nM; in the data set on Leishmania donovani, 14000 nM. Besides, the selectivity ratio stood at 6240 in data set [5], 32800 in data set [6] and 9 in data set [7]. Moreover, the result in [8] was inactive.
